Data on four compounds can be found in ChEMBL document CHEMBL2062518, “Total synthesis and biological evaluation of transvalencin Z” (J Nat Prod, 2012).

One may read the MIC99 as an inhibitory concentration at the 99% level, which refers to growth in some studies and to a panel of isolates in others.

The assay deals with Mycobacterium tuberculosis variant bovis BCG. The assay can be described thus: Antimicrobial activity against Mycobacterium bovis BCG TMC1011 Pasteur ATCC 35734 after 24 to 48 hrs. The format is functional. In outline:
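Streaked from frozen glycerol stock onto nutrient agar (1.5% agar), 37 °C, 24 h. Single colonies were grown in nutrient broth to OD600 1.0 and diluted to OD600 0.003. Cells were exposed to compound at varying concentrations from DMSO stocks (1% DMSO). Growth was read at 600 nm at 24 and 48 h, with 690 nm background subtracted and normalised to DMSO controls.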
As to `O=CNCCCC[C@@H](NC(=O)[C@H]1COC(c2ccccc2O)=N1)C(=O)O`, the MIC99 was above 100 µM.
`O=CNCCCC[C@H](NC(=O)[C@H]1COC(c2ccccc2O)=N1)C(=O)O` showed an MIC99 above 100 µM.
As to `O=CNCCCC[C@H](NC(=O)[C@@H]1COC(c2ccccc2O)=N1)C(=O)O`, the MIC99 is above 100 µM.
In turn, `O=CNCCCC[C@@H](NC(=O)[C@@H]1COC(c2ccccc2O)=N1)C(=O)O` showed an MIC99 above 100 µM.
